Laboratory results published in ChEMBL document CHEMBL2203264, “Optimization of imidazo[4,5-b]pyridine-based kinase inhibitors: identification of a dual FLT3/Aurora kinase inhibitor as an orally bioavailable preclinical development candidate for the treatment of acute myeloid leukemia” (J Med Chem, 2012).
The source made the active and inactive calls. The calls are words filed in the database; no cut-off is given here.

Experiments:
[1] = target: Vascular endothelial growth factor receptor 1 (Homo sapiens) (UniProt P17948); experiment: Inhibition of FLT1 at 1 uM
Sequence of Vascular endothelial growth factor receptor 1 (Homo sapiens) (P17948 whole entry): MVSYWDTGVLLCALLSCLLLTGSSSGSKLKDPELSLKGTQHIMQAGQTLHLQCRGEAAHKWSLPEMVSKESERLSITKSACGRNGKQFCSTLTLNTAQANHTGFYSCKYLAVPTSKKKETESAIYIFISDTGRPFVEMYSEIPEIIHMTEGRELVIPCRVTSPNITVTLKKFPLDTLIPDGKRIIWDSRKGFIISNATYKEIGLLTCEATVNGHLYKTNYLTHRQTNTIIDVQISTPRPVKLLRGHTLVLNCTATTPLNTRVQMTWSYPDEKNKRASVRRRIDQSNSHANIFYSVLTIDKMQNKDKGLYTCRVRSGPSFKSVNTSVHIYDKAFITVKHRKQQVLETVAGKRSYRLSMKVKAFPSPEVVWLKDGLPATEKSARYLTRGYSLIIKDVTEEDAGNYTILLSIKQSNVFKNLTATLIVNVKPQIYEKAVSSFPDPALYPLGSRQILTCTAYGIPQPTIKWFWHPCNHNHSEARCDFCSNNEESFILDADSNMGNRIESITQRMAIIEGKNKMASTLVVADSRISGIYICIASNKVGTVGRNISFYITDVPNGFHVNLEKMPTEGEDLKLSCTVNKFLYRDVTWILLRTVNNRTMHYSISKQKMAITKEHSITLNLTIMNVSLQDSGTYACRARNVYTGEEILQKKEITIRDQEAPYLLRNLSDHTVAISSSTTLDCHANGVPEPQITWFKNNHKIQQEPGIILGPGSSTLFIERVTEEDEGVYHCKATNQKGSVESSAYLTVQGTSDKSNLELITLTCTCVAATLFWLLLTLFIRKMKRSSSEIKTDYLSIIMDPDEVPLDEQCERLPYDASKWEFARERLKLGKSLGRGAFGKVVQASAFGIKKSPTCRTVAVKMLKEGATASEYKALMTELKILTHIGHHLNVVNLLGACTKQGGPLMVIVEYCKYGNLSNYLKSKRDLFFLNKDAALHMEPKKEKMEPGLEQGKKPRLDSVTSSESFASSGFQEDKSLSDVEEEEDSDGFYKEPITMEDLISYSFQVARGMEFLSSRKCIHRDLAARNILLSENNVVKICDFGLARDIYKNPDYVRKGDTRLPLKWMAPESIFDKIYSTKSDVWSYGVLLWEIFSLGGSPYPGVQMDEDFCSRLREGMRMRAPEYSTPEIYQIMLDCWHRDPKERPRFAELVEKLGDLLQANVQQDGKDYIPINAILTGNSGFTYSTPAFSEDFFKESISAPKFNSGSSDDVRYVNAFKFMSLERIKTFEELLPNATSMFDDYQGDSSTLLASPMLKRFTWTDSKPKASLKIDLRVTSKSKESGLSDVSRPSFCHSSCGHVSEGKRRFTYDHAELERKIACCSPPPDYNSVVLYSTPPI
In short: (§1)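 KINOMEScan competition-binding panel of 442 kinases (386 nonmutant) tested at 1 μM. Binding is read as percent of control ligand competition; <10% of control counts as a hit for the S(10) score.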

[2] = target: Platelet-derived growth factor receptor beta (Homo sapiens) (UniProt P09619); experiment: Inhibition of PDGFRB at 1 uM; in short: as §1
Sequence of Platelet-derived growth factor receptor beta (Homo sapiens) (P09619 whole entry): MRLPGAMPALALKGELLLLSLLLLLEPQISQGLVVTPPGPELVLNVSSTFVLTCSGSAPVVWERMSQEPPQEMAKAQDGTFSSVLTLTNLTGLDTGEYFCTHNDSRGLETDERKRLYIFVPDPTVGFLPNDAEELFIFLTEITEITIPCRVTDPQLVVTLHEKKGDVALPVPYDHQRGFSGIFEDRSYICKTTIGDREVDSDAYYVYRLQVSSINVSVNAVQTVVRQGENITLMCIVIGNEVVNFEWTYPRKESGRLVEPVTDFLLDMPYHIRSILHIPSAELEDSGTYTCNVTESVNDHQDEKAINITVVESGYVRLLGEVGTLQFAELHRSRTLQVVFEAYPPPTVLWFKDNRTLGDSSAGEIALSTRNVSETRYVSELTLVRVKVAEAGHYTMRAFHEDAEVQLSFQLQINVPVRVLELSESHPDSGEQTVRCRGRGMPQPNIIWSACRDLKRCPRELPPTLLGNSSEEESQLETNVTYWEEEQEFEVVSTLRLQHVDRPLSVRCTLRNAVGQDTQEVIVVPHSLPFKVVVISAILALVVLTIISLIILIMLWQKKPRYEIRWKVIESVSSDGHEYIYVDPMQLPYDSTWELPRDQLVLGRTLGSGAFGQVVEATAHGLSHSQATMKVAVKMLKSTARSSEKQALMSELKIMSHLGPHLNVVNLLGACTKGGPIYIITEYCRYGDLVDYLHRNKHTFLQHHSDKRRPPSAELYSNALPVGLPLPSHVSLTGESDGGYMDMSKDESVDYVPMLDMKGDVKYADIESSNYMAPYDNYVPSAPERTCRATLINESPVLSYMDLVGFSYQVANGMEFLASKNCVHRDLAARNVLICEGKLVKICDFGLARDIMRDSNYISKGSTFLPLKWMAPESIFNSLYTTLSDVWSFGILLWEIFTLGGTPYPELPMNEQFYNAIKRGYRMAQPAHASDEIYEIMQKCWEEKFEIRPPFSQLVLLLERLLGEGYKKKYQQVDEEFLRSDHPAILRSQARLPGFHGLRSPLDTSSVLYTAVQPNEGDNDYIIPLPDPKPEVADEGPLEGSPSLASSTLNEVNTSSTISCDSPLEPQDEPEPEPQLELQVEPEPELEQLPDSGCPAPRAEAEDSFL

[3] = test system: Mus musculus; experiment: Inhibition of Histone H3 phosphorylation in tumor of human MV4-11 cells xenografted CrTacNCr-Fox1(nu) athymic mouse at 50 to 100 mg/kg, po bid for 4 days measured after 2 hrs post final dose; assay type: functional, organism-based
In short: (§2)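 MV4-11 xenograft-bearing athymic mice dosed orally at 50 or 100 mg/kg twice daily for 4 days, starting 17 days after implantation. Tumors harvested 2 h after the final dose. Western blotting for phospho-histone H3 (S10) and phospho-Stat5 (Y694), with total histone H3, total Stat5 and GAPDH as loading controls.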

[4] = test system: MV4-11; experiment: Antitumor activity against human MV4-11 cells xenografted in CrTacNCr-Fox1(nu) athymic mouse assessed as tumor growth inhibition at 100 mg/kg, po bid administered 10 days post implantation daily for 7 days measured after 11 days; assay type: functional, organism-based; set-up: dose 100 mg/kg
In short: (§3)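 Female adult athymic nude mice implanted subcutaneously with 10^7 FLT3-ITD-positive MV4-11 cells; treatment started 10 days after implantation, once mean tumor volume was at least 100 mm^3. Oral dosing at 50 or 100 mg/kg (n = 5 per group), twice daily for 7 days, then once daily for a further 4 days. Vehicle: 10% DMSO, 20% PEG 400, 5% Tween 80, 65% water. Tumor volume followed to day 60.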

[5] = AUC (infinity) in Balb/C mouse at 5 mg/kg, iv; assay type: ADME, organism-based; set-up: time infinity, dose 5 mg/kg, route intravenous; conditions: plasma
In short: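 Female Balb/C mice dosed iv at 5 mg/kg in 10% DMSO, 5% Tween 20 in saline. Mice killed at 5, 15, 30 min and 1, 2, 4, 6, 24 h. Plasma from cardiac blood was methanol-precipitated with olomoucine internal standard, then analysed by LC–MS (positive ESI MRM).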

[6] = Lipophilicity, log D of the compound; assay type: physicochemical; conditions: octanol/water
[7] = AUC (infinity) in Sprague-Dawley rat at 5 mg/kg, iv; assay type: ADME, organism-based; set-up: time infinity, dose 5 mg/kg, route intravenous; conditions: plasma
In short: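 Female Sprague–Dawley rats dosed iv at 5 mg/kg in 10% DMSO, 5% Tween 20, 85% saline, 0.3% 1 M HCl. Serial tail-vein bleeds at 15, 30 min and 2, 4, 6, 24 h. Plasma was methanol-precipitated with olomoucine internal standard, then analysed by LC–MS (positive ESI MRM).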

[8] = Clearance in Sprague-Dawley rat at 5 mg/kg, iv; assay type: ADME, organism-based; set-up: dose 5 mg/kg, route intravenous; conditions: in vivo
In short: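 Female Sprague–Dawley rats given 5 mg/kg iv in 10% DMSO, 5% Tween 20, 85% saline, 0.3% 1 M HCl. Serial tail vein bleeds at 15 and 30 min and 2, 4, 6, 24 h; plasma protein-precipitated with methanol with olomoucine internal standard; drug quantified by LC–MS (positive ESI MRM). Clearance given as L/h and mL/min/kg.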

[9] = test system: Mus musculus; experiment: Volume of distribution in Balb/C mouse at 5 mg/kg, iv and 5 mg/kg, po; assay type: ADME, organism-based; conditions: in vivo
In short: (§4)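 Female Balb/C mice given 5 mg/kg po or iv in 10% DMSO, 5% Tween 20 in saline. Killed at 5, 15, 30 min and 1, 2, 4, 6, 24 h; plasma from cardiac blood. Methanol protein precipitation with olomoucine internal standard, then LC-MS (reverse-phase C18, positive ESI MRM).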

[10] = target: Cytochrome P450 3A4 (Homo sapiens, UniProt P08684); experiment: Inhibition of human liver microsome CYP3A4 by LC-MS-MS analysis; assay type: ADME
Sequence of Cytochrome P450 3A4 (P08684 whole entry): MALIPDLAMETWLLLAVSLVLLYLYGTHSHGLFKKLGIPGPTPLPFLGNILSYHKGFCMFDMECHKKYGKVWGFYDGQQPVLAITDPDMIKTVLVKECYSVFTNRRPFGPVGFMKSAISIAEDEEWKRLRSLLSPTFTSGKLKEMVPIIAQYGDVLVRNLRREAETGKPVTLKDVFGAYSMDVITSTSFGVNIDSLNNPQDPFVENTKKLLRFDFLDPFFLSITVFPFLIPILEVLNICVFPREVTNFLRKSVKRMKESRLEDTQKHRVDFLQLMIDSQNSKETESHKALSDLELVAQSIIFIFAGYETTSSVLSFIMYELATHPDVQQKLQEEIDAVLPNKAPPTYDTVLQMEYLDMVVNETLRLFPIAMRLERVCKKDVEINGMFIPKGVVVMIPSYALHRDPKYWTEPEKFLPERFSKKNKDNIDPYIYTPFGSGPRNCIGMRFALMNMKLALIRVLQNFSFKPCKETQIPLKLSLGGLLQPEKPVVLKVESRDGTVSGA
In short: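 Pooled human liver microsomes (50 donors) at 0.5 mg/mL protein, 10 min incubation; metabolite detected by LC-MS/MS with positive ESI.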

[11] = test system: MV4-11; experiment: Antitumor activity against human MV4-11 cells xenografted in CrTacNCr-Fox1(nu) athymic mouse assessed as reduction in tumor relapse at 50 to 100 mg/kg, po bid administered 10 days post implantation daily for 7 days measured after 60 days; assay type: functional; set-up: scale not given: the % may be the effect or the level left; conditions: dose mg/kg 50-100
In short: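 Female adult CrTacNcr-Fox1(nu) athymic mice, s.c. 10^7 FLT3-ITD-positive MV4-11 cells; treatment began at 10 days (mean tumor volume at least 100 mm^3). Oral 50 or 100 mg/kg in 10% DMSO, 20% PEG 400, 5% Tween 80, 65% water, or vehicle alone; n = 5 per group. Dosed twice daily for 7 days, then once daily for 4 days; study ended day 60.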

[12] = Metabolic stability in human liver microsomes assessed as parent compound metabolism after 30 mins by LC-MS analysis; assay type: ADME, Microsome; conditions: read-out: Drug metabolism
In short: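 Test compound at 10 μM with pooled mixed-gender human liver microsomes (1 mg/mL protein), NADPH 1 mM, UDPGA 2.5 mM and MgCl2 3 mM in 10 mM PBS at 37 °C for 0 and 30 min. Controls omit NADPH/UDPGA. Compound remaining measured by LC–MS; reported as percent of parent metabolized at 30 min.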

[13] = test system: MV4-11; experiment: Antitumor activity against human MV4-11 cells xenografted in po dosed CrTacNCr-Fox1(nu) athymic mouse assessed as tumor growth inhibition administered 10 days post implantation twice daily for 7 days; assay type: functional, organism-based; in short: as §3
[14] = Half life in Balb/C mouse at 5 mg/kg, iv; assay type: ADME, organism-based; set-up: dose 5 mg/kg, route intravenous; conditions: in vivo; in short: as §4
[15] = Metabolic stability in mouse liver microsomes assessed as parent compound metabolism after 30 mins by LC-MS analysis; assay type: ADME, Microsome; conditions: read-out: Drug metabolism
In short: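 Male CD1 mouse liver microsomes (1 mg/mL protein) incubated with 10 μM compound plus NADPH 1 mM, UDPGA 2.5 mM and MgCl2 3 mM in 10 mM PBS at 37 °C for 0 and 30 min. NADPH/UDPGA-free controls included. LC–MS quantitation of remaining compound; reported as percent parent metabolized after 30 min.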

[16] = target: Voltage-gated inwardly rectifying potassium channel KCNH2 (Homo sapiens, UniProt Q12809); experiment: Inhibition of human ERG by whole-cell voltage clamping
Sequence of Voltage-gated inwardly rectifying potassium channel KCNH2 (Q12809 whole entry): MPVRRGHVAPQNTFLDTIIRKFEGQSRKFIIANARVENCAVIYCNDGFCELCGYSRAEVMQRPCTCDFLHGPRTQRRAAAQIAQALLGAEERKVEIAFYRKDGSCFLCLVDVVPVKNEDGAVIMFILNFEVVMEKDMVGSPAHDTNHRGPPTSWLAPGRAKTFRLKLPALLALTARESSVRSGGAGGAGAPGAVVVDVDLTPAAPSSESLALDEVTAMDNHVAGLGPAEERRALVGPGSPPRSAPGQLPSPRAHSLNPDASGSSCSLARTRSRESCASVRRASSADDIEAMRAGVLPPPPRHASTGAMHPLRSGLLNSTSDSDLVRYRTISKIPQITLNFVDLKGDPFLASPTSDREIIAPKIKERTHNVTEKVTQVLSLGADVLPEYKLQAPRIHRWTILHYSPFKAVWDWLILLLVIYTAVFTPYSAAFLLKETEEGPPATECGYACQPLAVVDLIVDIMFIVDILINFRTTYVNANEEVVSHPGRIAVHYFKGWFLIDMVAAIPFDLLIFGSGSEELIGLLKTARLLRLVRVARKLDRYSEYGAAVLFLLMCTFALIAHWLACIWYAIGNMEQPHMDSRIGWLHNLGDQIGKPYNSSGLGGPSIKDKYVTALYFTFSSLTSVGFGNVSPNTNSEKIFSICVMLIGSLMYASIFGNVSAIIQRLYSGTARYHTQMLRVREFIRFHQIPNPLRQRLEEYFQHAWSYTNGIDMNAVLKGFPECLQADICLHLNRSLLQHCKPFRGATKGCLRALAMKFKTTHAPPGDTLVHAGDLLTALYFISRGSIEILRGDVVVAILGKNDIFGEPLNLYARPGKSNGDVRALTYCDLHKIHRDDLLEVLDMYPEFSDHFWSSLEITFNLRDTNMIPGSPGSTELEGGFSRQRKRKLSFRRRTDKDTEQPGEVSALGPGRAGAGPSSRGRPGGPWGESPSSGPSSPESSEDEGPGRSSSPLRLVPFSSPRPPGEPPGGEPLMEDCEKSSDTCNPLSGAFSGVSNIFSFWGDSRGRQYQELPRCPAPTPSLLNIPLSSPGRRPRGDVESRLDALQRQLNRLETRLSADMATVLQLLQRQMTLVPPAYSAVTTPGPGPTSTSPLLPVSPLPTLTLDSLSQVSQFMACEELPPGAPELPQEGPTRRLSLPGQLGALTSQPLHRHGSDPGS
In short: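 hERG tail current measured by whole-cell voltage clamp (Cyprotex) to obtain an IC50. Single-point screens were a separate high-throughput cell-based electrophysiology assay at 10 μM, with 0.3% DMSO vehicle and 1 μM cisapride as controls.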

[17] = Oral bioavailability in Sprague-Dawley rat at 5 mg/kg; assay type: ADME, organism-based; conditions: in vivo
In short: (§5)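 Female Sprague-Dawley rats, 5 mg/kg. Oral vehicle 10% DMSO, 5% Tween 80, 20% PEG400 in water; iv vehicle 10% DMSO, 5% Tween 20, 85% saline, 0.3% 1 M HCl. Serial tail-vein plasma at 15, 30 min and 2, 4, 6, 24 h. Methanol precipitation with olomoucine internal standard, then LC-MS (C18 BEH, positive ESI MRM).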

[18] = test system: Mus musculus; experiment: Inhibition of Stat5 phosphorylation at Y694 in tumor of human MV4-11 cells xenografted CrTacNCr-Fox1(nu) athymic mouse at 50 to 100 mg/kg, po bid for 4 days measured after 2 hrs post final dose; assay type: functional, organism-based; in short: as §2
[19] = Half life in Sprague-Dawley rat at 5 mg/kg, iv; assay type: ADME, organism-based; set-up: dose 5 mg/kg, route intravenous; conditions: in vivo; in short: as §5
[20] = test system: Caco-2; experiment: Permeability across human Caco2 cells; assay type: ADME, cell-based
[21] = Oral bioavailability in Balb/C mouse at 5 mg/kg; assay type: ADME, organism-based; conditions: in vivo; in short: as §4

Which results are given for `Cc1nn(C)cc1-c1nc2c(N3CCN(Cc4ccc(Cl)cc4)CC3)c(Cl)cnc2[nH]1` [MOBINITINIB]?
inhibition [1]: 0.3%; inhibition [2]: 4%; inhibition [3]: Active; Activity [4]: Active; AUC(0-inf) [5]: 3.75 µM·h; logD [6]: 3.84; AUC(0-inf) [7]: 39.9 µM·h; clearance [8]: 0.95 mL/min; Vd [9]: 3.3 L/kg; IC50 [10]: > 10 µM; Activity [11]: 60%; metabolised at 0.5 h [12]: 10%; TGI [13]: Dose-dependent effect; half-life [14]: 0.84 h; metabolised at 0.5 h [15]: 34%; IC50 [16]: > 25 µM; bioavailability [17]: 79%; inhibition [18]: Active; half-life [19]: 4.62 h; permeability [20]: 186 nm/s; bioavailability [21]: 100%
